Experimental data: ChEMBL document CHEMBL1949635, “Discovery of AMG 853, a CRTH2 and DP Dual Antagonist” (ACS Med Chem Lett, 2011)
Active and inactive are the calls of the source. No cut-off for these calls is given here.

Legend:
[1] = target: T1, Prostaglandin D2 receptor 2 (Homo sapiens, UniProt Q9Y5Y4); assay: Displacement of [3H]-PGD2 from human CRTH2 receptor expressed in human HEK293 cells by scintillation counter in presence of 50% human plasma; format: cell-based
T1 sequence (Q9Y5Y4 whole entry): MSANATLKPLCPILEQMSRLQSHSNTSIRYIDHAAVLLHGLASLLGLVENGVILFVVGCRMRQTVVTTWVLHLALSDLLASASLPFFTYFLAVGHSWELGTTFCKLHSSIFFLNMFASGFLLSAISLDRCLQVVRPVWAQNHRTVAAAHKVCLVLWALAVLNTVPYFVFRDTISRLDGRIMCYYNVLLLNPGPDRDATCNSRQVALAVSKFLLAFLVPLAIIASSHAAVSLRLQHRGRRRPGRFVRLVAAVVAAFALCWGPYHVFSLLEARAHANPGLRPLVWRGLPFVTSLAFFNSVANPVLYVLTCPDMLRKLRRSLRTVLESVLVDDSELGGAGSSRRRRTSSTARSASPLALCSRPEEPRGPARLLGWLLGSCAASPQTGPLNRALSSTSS

[2] = target: T1, Prostaglandin D2 receptor 2; assay: Displacement of [3H]-PGD2 from human CRTH2 receptor expressed in human HEK293 cells by scintillation counter in presence of 0.5% bovine serum albumin; format: cell-based
[3] = target: T2, Prostaglandin D2 receptor (Homo sapiens, UniProt Q13258); assay: Displacement of [3H]-PGD2 from human Prostanoid DP receptor expressed in human HEK293 cells by scintillation counter in presence of 0.5% bovine serum albumin; format: cell-based
T2 sequence (Q13258 whole entry): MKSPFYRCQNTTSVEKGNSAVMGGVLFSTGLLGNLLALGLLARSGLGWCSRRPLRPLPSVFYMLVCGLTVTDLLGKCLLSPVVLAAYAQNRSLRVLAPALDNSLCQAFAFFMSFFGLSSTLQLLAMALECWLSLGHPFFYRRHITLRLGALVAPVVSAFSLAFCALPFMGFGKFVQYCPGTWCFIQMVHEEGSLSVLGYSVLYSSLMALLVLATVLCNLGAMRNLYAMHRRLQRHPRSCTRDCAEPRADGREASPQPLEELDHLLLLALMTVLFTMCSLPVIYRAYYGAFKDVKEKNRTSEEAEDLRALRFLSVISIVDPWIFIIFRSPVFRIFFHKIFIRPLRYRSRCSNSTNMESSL
Outline: (§1)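 [3H]-PGD2 incubated with HEK-293 cells stably expressing human DP, with increasing compound concentrations; binding buffer held 0.5% BSA or 50% human plasma. Means of three experiments, standard deviation ±30%.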

[4] = target: T2, Prostaglandin D2 receptor; assay: Displacement of [3H]-PGD2 from human Prostanoid DP receptor expressed in human HEK293 cells by scintillation counter in presence of 50% human plasma; format: cell-based; outline: as §1
[5] = Plasma concentration in guinea pig at 10 mg/kg, sc after 4 hrs; format: ADME, organism-based, Cavia porcellus; parameters: dose 10 mg/kg, route subcutaneous
Outline: (§2)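 Guinea pig plasma drug levels taken 4 h after sc dosing, in the PGD2 aerosol airway-constriction study; n = 4 animals per group.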

[6] = Plasma concentration in guinea pig at 1 mg/kg, sc after 4 hrs; format: ADME, organism-based, Cavia porcellus; parameters: dose 1 mg/kg, route subcutaneous; outline: as §2
[7] = Plasma concentration in guinea pig at 0.3 mg/kg, sc after 4 hrs; format: ADME, organism-based, Cavia porcellus; parameters: dose 0.3 mg/kg, route subcutaneous; outline: as §2
[8] = Plasma concentration in guinea pig at 3 mg/kg, sc after 4 hrs; format: ADME, organism-based, Cavia porcellus; parameters: dose 3 mg/kg, route subcutaneous; outline: as §2
[9] = Antagonist activity at guinea pig Prostanoid DP receptor in whole blood by cAMP assay; format: functional; conditions: Cavia porcellus
[10] = tested on: Cavia porcellus; assay: Inhibition of PGD2-induced airway constriction in guinea pig model at 0.3 to 10 mg/kg, sc administered 4 hrs prior to aerosolized PGD2 challenge; format: functional, organism-based
Outline: (§3)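 Guinea pigs dosed sc 4 h before exposure to aerosolized PGD2 (0.6 mg/mL). Airway resistance recorded as Penh (enhanced pause) in response to the challenge. n = 4 animals per group.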

[11] = Clearance in cynomolgus monkey at 0.5 mg/kg, iv; format: ADME, organism-based, Macaca fascicularis; parameters: dose 0.5 mg/kg, route intravenous; conditions: in vivo
[12] = Plasma concentration in guinea pig at 0.1 mg/kg, sc after 4 hrs; format: ADME, organism-based, Cavia porcellus; parameters: dose 0.1 mg/kg, route subcutaneous; outline: as §2
[13] = Mean residence time in rat; format: ADME, organism-based; conditions: in vivo
[14] = Volume of distribution at steady state in cynomolgus monkey; format: ADME, organism-based, Macaca fascicularis; conditions: in vivo, read-out: Vdss
[15] = tested on: Cavia porcellus; assay: Inhibition of PGD2-induced airway constriction in guinea pig model at 0.1 to 10 mg/kg, sc administered 4 hrs prior to aerosolized PGD2 challenge; format: functional, organism-based; outline: as §3
[16] = Oral bioavailability in dog at 2 mg/kg; format: ADME, organism-based, Canis lupus familiaris; conditions: in vivo
[17] = Clearance in dog at 0.5 mg/kg, iv; format: ADME, organism-based, Canis lupus familiaris; parameters: dose 0.5 mg/kg, route intravenous; conditions: in vivo
[18] = Oral bioavailability in rat at 2 mg/kg; format: ADME, organism-based; conditions: in vivo
[19] = Volume of distribution at steady state in dog; format: ADME, organism-based, Canis lupus familiaris; conditions: in vivo, read-out: Vdss
[20] = Clearance in rat at 0.5 mg/kg, iv; format: ADME, organism-based; parameters: dose 0.5 mg/kg, route intravenous; conditions: in vivo
[21] = Mean residence time in dog; format: ADME, organism-based, Canis lupus familiaris; conditions: in vivo
[22] = Oral bioavailability in cynomolgus monkey at 2 mg/kg; format: ADME, organism-based, Macaca fascicularis; conditions: in vivo
[23] = Inhibition of CYP450; format: ADME
[24] = Mean residence time in cynomolgus monkey; format: ADME, organism-based, Macaca fascicularis; conditions: in vivo
[25] = Volume of distribution at steady state in rat; format: ADME, organism-based; conditions: in vivo, read-out: Vdss

`CCCCNC(=O)c1ccc(Oc2ccc(CC(=O)O)cc2C)c(NS(=O)(=O)c2ccc(Cl)cc2Cl)c1` gave an IC50 [1] of 26 nM, an IC50 [2] of 3 nM and an IC50 [3] of 6 nM. It also gave an IC50 [4] of 230 nM.
Work on `O=C(O)Cc1cc(Cl)c(Oc2ccc(C(=O)NC3CCC3)cc2NS(=O)(=O)c2ccc(OC(F)(F)F)cc2Cl)cc1F` yielded an IC50 [1] of 8 nM, an IC50 [2] of 5 nM and an IC50 [3] of 10 nM. The IC50 [4] was 19 nM.
For `CC(C)(C)NC(=O)c1ccc(Oc2cc(F)c(CC(=O)O)cc2Cl)c(NS(=O)(=O)c2ccc(OC(F)(F)F)cc2Cl)c1`, the IC50 [1] was 19 nM, the IC50 [2] was 9 nM and the IC50 [3] was 14 nM.
With `O=C(O)Cc1cc(F)c(Oc2ccc(C(=O)NC3CCC3)cc2NS(=O)(=O)c2ccc(C(F)(F)F)cc2Cl)cc1F` the IC50 [1] was 41 nM, the IC50 [2] was 13 nM and the IC50 [3] was 9 nM. It also gave an IC50 [4] of 22 nM.
Molecule `O=C(O)Cc1ccc(Oc2ccc(C(=O)NC3CCC3)cc2NS(=O)(=O)c2ccc(Cl)cc2)c(Cl)c1` has an IC50 [1] of 12 nM, an IC50 [2] of 6 nM and an IC50 [3] of 16 nM. It also gave an IC50 [4] of 85 nM.
`CCCCNC(=O)c1ccc(Oc2ccc(CC(=O)O)cc2OC)c(NS(=O)(=O)c2cc(Cl)ccc2Cl)c1` gave an IC50 [3] of 50 nM and an IC50 [4] of 3640 nM.
For `CCCCNC(=O)c1ccc(Oc2ccc(CC(=O)O)cc2OC)c(NS(=O)(=O)c2ccc(C(F)(F)F)cc2Cl)c1`, the IC50 [3] was 21 nM and the IC50 [4] was 190 nM.
For `CCCCNC(=O)c1ccc(Oc2ccc(CC(=O)O)cc2OC)c(NS(=O)(=O)c2cccc(Cl)c2Cl)c1`, the IC50 [3] was 520 nM and the IC50 [4] was 2340 nM.
With `CCCCNC(=O)c1ccc(Oc2ccc(CC(=O)O)cc2Cl)c(NS(=O)(=O)c2ccc(Cl)cc2Cl)c1` the IC50 [1] was 90 nM, the IC50 [2] was 6 nM and the IC50 [3] was 8 nM. The IC50 [4] was 1330 nM.
Molecule `CCCCNC(=O)c1ccc(Oc2ccc(CC(=O)O)cc2OC)c(NS(=O)(=O)c2ccc(Cl)c(Cl)c2)c1` has an IC50 [3] of 21 nM and an IC50 [4] of 120 nM.
Work on `CCCCNC(=O)c1ccc(Oc2ccc(CC(=O)O)cc2OC)c(NS(=O)(=O)c2cc(Cl)cc(Cl)c2)c1` yielded an IC50 [3] of 930 nM and an IC50 [4] greater than 10000 nM.
`COc1cc(CC(=O)O)ccc1Oc1ccc(C(=O)NC2CCC2)cc1NS(=O)(=O)c1ccc(C(F)(F)F)cc1Cl` showed an IC50 [1] of 13 nM, an IC50 [2] of 4 nM and an IC50 [3] of 13 nM. For the same molecule, the IC50 [4] was 45 nM.
`CCCCNC(=O)c1ccc(Oc2ccc(CC(=O)O)cc2F)c(NS(=O)(=O)c2ccc(Cl)cc2Cl)c1` showed an IC50 [1] of 110 nM, an IC50 [2] of 7 nM and an IC50 [3] of 30 nM. For the same molecule, the IC50 [4] was 440 nM.
Molecule `CCCCNC(=O)c1ccc(Oc2ccc(CC(=O)O)cc2OC)c(NS(=O)(=O)c2ccc(Cl)cc2Cl)c1` has a concentration at 4 h [5] of 939 nM, a concentration at 4 h [6] of 152 nM and a concentration at 4 h [7] of 117 nM. The concentration at 4 h [8] was 688 nM, the Kb [9] was 82 nM and the inhibition [10] was “Active”.
`CC(C)(C)NC(=O)c1ccc(Oc2ccc(CC(=O)O)cc2Cl)c(NS(=O)(=O)c2ccc(Cl)cc2)c1` gave an IC50 [1] of 15 nM, an IC50 [2] of 9 nM and an IC50 [3] of 46 nM. For the same molecule, the IC50 [4] was 450 nM.
Work on `CCCCNC(=O)c1ccc(Oc2ccc(CC(=O)O)cc2OC)c(NS(=O)(=O)c2c(Cl)cccc2Cl)c1` yielded an IC50 [3] greater than 10000 nM.
In the case of `CC(C)(C)NC(=O)c1ccc(Oc2ccc(CC(=O)O)cc2Cl)c(NS(=O)(=O)c2ccc(Cl)cc2Cl)c1`, the IC50 [1] is reported as 12 nM, the IC50 [2] is reported as 5 nM and the IC50 [3] is reported as 15 nM. For the same molecule, the IC50 [4] was 230 nM.
For `O=C(O)Cc1cc(F)c(Oc2ccc(C(=O)NC3CCC3)cc2NS(=O)(=O)c2ccc(OC(F)(F)F)cc2Cl)cc1F`, the IC50 [1] was 53 nM, the IC50 [2] was 25 nM and the IC50 [3] was 20 nM. It also gave an IC50 [4] of 42 nM.
For `CCCCNC(=O)c1ccc(Oc2cc(F)c(CC(=O)O)cc2F)c(NS(=O)(=O)c2ccc(Cl)cc2Cl)c1`, the IC50 [3] was 7 nM and the IC50 [4] was 600 nM.
For `O=C(O)Cc1ccc(Oc2ccc(C(=O)NC3CC3)cc2NS(=O)(=O)c2ccc(Cl)cc2Cl)c(Cl)c1`, the IC50 [1] was 25 nM, the IC50 [2] was 7 nM and the IC50 [3] was 14 nM. For the same molecule, the IC50 [4] was 220 nM.
With `O=C(O)Cc1ccc(Oc2ccc(C(=O)NC3CCC3)cc2NS(=O)(=O)c2ccc(Cl)cc2Cl)c(Cl)c1` the IC50 [1] was 19 nM, the IC50 [2] was 5 nM and the IC50 [3] was 9 nM. For the same molecule, the IC50 [4] was 210 nM.
`CC(C)(C)NC(=O)c1ccc(Oc2cc(F)c(CC(=O)O)cc2Cl)c(NS(=O)(=O)c2ccc(C3CC3)cc2Cl)c1` [VIDUPIPRANT] gave a concentration at 4 h [5] of 1400 nM, a concentration at 4 h [6] of 77 nM and a clearance [11] of 16 mL/min/kg. The concentration at 4 h [12] was 32 nM, the MRT [13] was 3.9 h and the Vd [14] was 0.97 L/kg. For the same molecule, the inhibition [15] was “Active”, the bioavailability [16] was 100% and the clearance [17] was 15 mL/min/kg. It also gave a concentration at 4 h [7] of 40 nM, a concentration at 4 h [8] of 222 nM and a bioavailability [18] of 87%. The Kb [9] was 5 nM, the Vd [19] was 2.72 L/kg and the clearance [20] was 3.17 mL/min/kg. For the same molecule, the MRT [21] was 3 h, the bioavailability [22] was 79% and the “inhibition (INH)” value [23] was “Not Active”. For the same molecule, the MRT [24] was 1 h, the IC50 [3] was 4 nM and the IC50 [4] was 35 nM. For the same molecule, the Vd [25] was 0.71 L/kg.
With `CCCCNC(=O)c1ccc(Oc2ccc(CC(=O)O)cc2C#N)c(NS(=O)(=O)c2ccc(Cl)cc2Cl)c1` the IC50 [1] was 210 nM, the IC50 [2] was 18 nM and the IC50 [3] was 310 nM.
For `COc1cc(CC(=O)O)ccc1Oc1ccc(C(=O)NC2CC2)cc1NS(=O)(=O)c1ccc(Cl)cc1Cl`, the IC50 [4] was 1030 nM.
